Measured values gathered from unrelated publications.
Target: Myotonin-protein kinase (DMPK, Homo sapiens, UniProt Q09013)
One construct used (Q09013 1-629): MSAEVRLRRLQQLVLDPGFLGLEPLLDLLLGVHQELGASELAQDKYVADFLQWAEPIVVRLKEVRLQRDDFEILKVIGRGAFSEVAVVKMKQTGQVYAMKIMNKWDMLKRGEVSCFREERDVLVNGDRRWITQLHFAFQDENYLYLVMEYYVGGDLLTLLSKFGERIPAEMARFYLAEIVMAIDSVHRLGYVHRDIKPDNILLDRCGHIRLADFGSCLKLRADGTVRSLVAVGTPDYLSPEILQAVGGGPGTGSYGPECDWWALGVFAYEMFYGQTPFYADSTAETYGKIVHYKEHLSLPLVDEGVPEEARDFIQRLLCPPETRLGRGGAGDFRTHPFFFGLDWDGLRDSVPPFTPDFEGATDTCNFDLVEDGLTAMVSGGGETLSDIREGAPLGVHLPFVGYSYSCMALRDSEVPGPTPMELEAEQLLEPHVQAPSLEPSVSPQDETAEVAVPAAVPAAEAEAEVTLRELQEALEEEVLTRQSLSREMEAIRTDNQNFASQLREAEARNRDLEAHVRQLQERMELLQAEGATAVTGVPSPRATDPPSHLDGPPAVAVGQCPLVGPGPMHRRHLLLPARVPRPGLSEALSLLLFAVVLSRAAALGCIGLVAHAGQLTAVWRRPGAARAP

C#Cc1cccc(Nc2ncnc3cc(OCCOC)c(OCCOC)cc23)c1  remaining signal (cell-free assay; 0.5 µM): 96.9%
Cn1c2c(c3ccc(Cl)c(Cl)c31)C(C#N)C1(CCOCC1)NC2=O (stereo not shown)  ΔTm (thermal stability; DSF; 10 µM): 0 °C
CC(C)(C)c1nc2c(s1)c1nc(N)ncc1c1ccc(NS(=O)(=O)c3c(F)cccc3F)c(F)c12  remaining activity (enzyme activity; inhibitor; radiometric; 1 µM): 95%
Cn1c2c(c3ccc(Cl)c(Cl)c31)C(C#N)C1(CCNCC1)NC2=O (racemic)  ΔTm (thermal stability; DSF; 10 µM): -0.3 °C
COc1ccc2c(O[C@@H]3C[C@H]4C(=O)N[C@]5(C(=O)O)CC5/C=C\CCCCC[C@H](NC(=O)OC5CCCC5)C(=O)N4C3)cc(-c3csc(NC(=O)C(C)C)n3)nc2c1C (stereo partly shown)  remaining binding (cell-free assay; competition with immobilised ligand; 1 µM): 83%
Cc1ccc(NC(=O)c2ccc(C)c(C(F)(F)F)c2)cc1C#Cc1nn(C2CCC(O)CC2)c2ncnc(N)c12 (stereo not shown)  remaining signal (cell-free assay; 10 µM): 91%
Cn1c2c(c3ccc(Cl)c(Cl)c31)C(C#N)C1(CCCC1)NC2=O (stereo not shown)  ΔTm (thermal stability; DSF; 10 µM): -0.2 °C
Cc1cc(NC(=O)c2cccc3cc(-c4cccc5[nH]nc(N)c45)ccc23)ccc1F  activity vs control (enzyme activity; inhibitor; 0.1 µM): 99%
O=C1NC(=O)c2cc(Nc3ccc(F)cc3)c(Nc3ccc(F)cc3)cc21  remaining signal (cell-free assay; 0.5 µM): 108%
CNC(=O)c1cc(Oc2ccc(NC(=O)Nc3ccc(Cl)c(C(F)(F)F)c3)cc2)ccn1  inhibition (enzyme activity; inhibitor; 10 µM): -16%
CC1(C)NC(=O)c2[nH]c3c(Cl)c(Cl)ccc3c2C1C#N (stereo not shown)  ΔTm (thermal stability; DSF; 10 µM): 1 °C
Cc1ccc(Nc2nccc(N(C)c3ccc4c(C)n(C)nc4c3)n2)cc1S(N)(=O)=O  inhibition (enzyme activity; inhibitor; 0.3 µM): -15%
C[C@H](c1ccnc(Nc2nc3ccc(-c4cc(N(C)C)ncn4)cc3[nH]2)c1)N1CCN(C(=O)CC(F)(F)F)CC1  remaining binding (cell-free assay; competition with immobilised ligand; 0.1 µM): 100%
N#CC1c2c([nH]c3c(Cl)c(Cl)ccc23)C(=O)NC12CCCCC2 (racemic)  ΔTm (thermal stability; DSF; 10 µM): -0.6 °C
COc1ccc2cc(OCC3(C(=O)O)CN(C(=O)c4ccc(F)cc4)C3)ccc2c1  remaining binding (cell-free assay; competition with immobilised ligand; 1 µM): 76%
O=C(Nc1cnn(-c2csc(C(=O)NC3COC3)c2)c1)Nc1c(F)cccc1Cl  remaining activity (enzyme activity; inhibitor; 5 µM): 110%
CCOc1cc(-c2nncn2C)ccc1Nc1ncc2cc(C)nc(NCC(C)(C)C)c2n1  inhibition (cell-free assay; TR-FRET; 1 µM): ≤ 15%
CN(C)C(=O)Cn1cc(-c2nc([C@@](C)(c3ccc(-c4cnc(N)nc4)cc3)C3CC3)no2)cn1  remaining binding (cell-free assay; competition with immobilised ligand; 1 µM): 100%
Cn1c2c(Cl)c(Cl)ccc2c2cc[nH]c(=O)c21  ΔTm (thermal stability; DSF; 10 µM): 0 °C
Cc1ccc(C(=O)Nc2ccc(CN3CCN(C)CC3)c(C(F)(F)F)c2)cc1C#Cc1cnc2cccnn12  remaining activity (enzyme activity; inhibitor; 23.5 nM): 100%
CC(=O)N1CCC(c2ccc(C(=O)NC(=N)N)cc2C(F)(F)F)CC1  remaining binding (cell-free assay; competition with immobilised ligand; 1 µM): 100%
CCN(CC)CCNC(=O)c1c(C)[nH]c(/C=C2\C(=O)Nc3ccc(F)cc32)c1C  inhibition (enzyme activity; inhibitor; 10 µM): -5%
O=C(O)c1cc(-c2ccc(C3CCNCC3)cc2)c2ccc(-c3ccc(C(F)(F)F)cc3)cc2c1  remaining binding (cell-free assay; competition with immobilised ligand; 1 µM): 100%
COc1cc(Cl)c(C(=O)N[C@@H](CN[C@H]2CC[C@@H](N)CC2)Cc2ccc(C#N)cc2)cc1-c1ccc(CN[C@H](C)c2ccc(C)cc2)o1  remaining activity (enzyme activity; inhibitor; 1 µM): 100%
CN(C)c1ncnc(-c2ccc3nc(Nc4cc(CN5CCN(C(=O)CC(F)(F)F)CC5)ccn4)[nH]c3c2)c1Cl  remaining binding (cell-free assay; competition with immobilised ligand; 1 µM): 91%
Cc1cnc(NC2CCOCC2)nc1-n1cnc(C(=O)NC(CN)c2cc(F)cc(Cl)c2)c1 (stereo not shown)  remaining activity (enzyme activity; inhibitor; radiometric; 1 µM): 95%
c1ccc(N2CCN(Cc3nc4ccccc4[nH]3)CC2)nc1  remaining binding (binding; competition with immobilised ligand; 1 µM): 100%
CCCS(=O)(=O)Nc1ccc(F)c(C(=O)c2c[nH]c3ncc(-c4ccc(Cl)cc4)cc23)c1F  inhibition (enzyme activity; inhibitor; 1 µM): < 10%
